In publication PMC5624809 (Journal of the American Chemical Society, 2017):
Read-outs that look alike come from different tables or passages of the source. Marks after values point to notes of the source that are not given here. Blank lines part the entries; values can stand above or below the compound they belong to.

Experiments:
FXa [1] = test: anti-FXa effect in a rat model; type: in vivo
Method in brief: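 Anti-Xa activity measured at several time points after dosing, with a saline-treated group as control. Values are mean ± S.D. (n = 4). Each treated group was compared with control by two-tailed Student's t-test, with p < 0.05 flagged.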

FXa [2] = test: in vitro inhibition of the activity of FXa; type: biochemical; conditions: for IC50: read-out: Anti-FXa activity (IC50)
antithrombin (AT) [3] = biological target: T1, antithrombin (AT) (Homo sapiens, UniProt P01008); test: AT-binding affinity analysis using isothermal titration calorimetry; conditions: for Kd: read-out: Binding affinity (Kd) to AT; for Kd / Binding affinity (Kd) to AT: ITC
T1 sequence (P01008 33-464): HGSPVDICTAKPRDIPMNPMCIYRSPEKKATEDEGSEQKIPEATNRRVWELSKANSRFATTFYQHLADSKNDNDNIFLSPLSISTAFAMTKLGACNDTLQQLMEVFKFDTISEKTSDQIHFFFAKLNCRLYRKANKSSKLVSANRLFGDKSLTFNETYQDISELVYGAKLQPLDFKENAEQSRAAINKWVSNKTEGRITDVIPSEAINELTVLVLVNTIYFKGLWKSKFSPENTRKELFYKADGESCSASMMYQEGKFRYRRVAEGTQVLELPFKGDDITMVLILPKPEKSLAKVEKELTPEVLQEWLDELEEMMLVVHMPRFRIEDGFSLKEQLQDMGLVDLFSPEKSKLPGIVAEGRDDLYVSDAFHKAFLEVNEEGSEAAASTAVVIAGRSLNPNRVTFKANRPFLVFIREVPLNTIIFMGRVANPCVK

antithrombin (AT) [4] = biological target: T1, antithrombin (AT); conditions: read-out: Binding affinity (Kd) to AT; affinity coelectrophoresis; cited from earlier work
FXa [5] = conditions: cited from earlier work
antithrombin (AT) [6] = biological target: T1, antithrombin (AT); conditions: cited from earlier work

IC50 (FXa [2]): 9.1 nM
Compound: GlcNS6S-GlcA-GlcNS3S6S-IdoA2S-GlcNS6S-GlcA-pNP [Comp 8*]
anti-FXa activity (in words) (FXa [2]): displayed anti-FXa activity
Kd (antithrombin (AT) [4]): 7 ± 2 nM

IC50 (FXa [2]): 12.2 nM
Compound: CO[C@H]1O[C@H](COS(=O)(=O)O)[C@@H](O[C@@H]2O[C@@H](C(=O)O)[C@@H](O[C@H]3O[C@H](COS(=O)(=O)O)[C@@H](O[C@@H]4O[C@H](C(=O)O)[C@@H](O[C@H]5O[C@H](COS(=O)(=O)O)[C@@H](O)[C@H](O)[C@H]5NS(=O)(=O)O)[C@H](O)[C@H]4O)[C@H](OS(=O)(=O)O)[C@H]3NS(=O)(=O)O)[C@H](O)[C@H]2OS(=O)(=O)O)[C@H](O)[C@H]1NS(=O)(=O)O [Fondaparinux, GlcNS6S-GlcA-GlcNS3S6S-IdoA2S-GlcNS6S-OMe, reference compound]
persistence of anti-FXa effect in vivo (FXa [1]; time after administration): persisted after 8 hours

IC50 (FXa [2]): 9.4 nM
Compound: GlcNAc6S-GlcA-GlcNS3S6S-IdoA2S-GlcNS6S-IdoA2S-GlcNS6S-GlcA-pNP [Comp 11*]
Kd (antithrombin (AT) [4]): 8 ± 3 nM

IC50 (FXa [2]): 10.9 nM
AT binding (in words) (antithrombin (AT) [3]): high AT-binding affinity
Kd (antithrombin (AT) [3]): 5.6 ± 2.6 nM
Compound: O=C(O)[C@H]1O[C@@H](Oc2ccc([N+](=O)[O-])cc2)[C@H](O)[C@@H](O)[C@@H]1O[C@H]1O[C@H](COS(=O)(=O)O)[C@@H](O[C@@H]2O[C@@H](C(=O)O)[C@@H](O[C@H]3O[C@H](COS(=O)(=O)O)[C@@H](O[C@@H]4O[C@@H](C(=O)O)[C@@H](O[C@H]5O[C@H](COS(=O)(=O)O)[C@@H](O[C@@H]6O[C@H](C(=O)O)[C@@H](O[C@H]7O[C@H](COS(=O)(=O)O)[C@@H](O)[C@H](O)[C@H]7NS(=O)(=O)O)[C@H](O)[C@H]6O)[C@H](OS(=O)(=O)O)[C@H]5NS(=O)(=O)O)[C@H](O)[C@H]4OS(=O)(=O)O)[C@H](OS(=O)(=O)O)[C@H]3NS(=O)(=O)O)[C@H](O)[C@H]2OS(=O)(=O)O)[C@H](O)[C@H]1NS(=O)(=O)O [Comp 6, GlcNS6S-GlcA-GlcNS3S6S-IdoA2S-GlcNS3S6S-IdoA2S-GlcNS6S-GlcA-pNP]
anti-FXa activity (in words) (FXa [2]): displaying anti-FXa activity

More lines, now with the values behind:

Compound: GlcNS6S-GlcA-GlcNS6S-IdoA2S-GlcNS3S6S-IdoA2S-GlcNS6S-GlcA-pNP [Comp 5]
anti-FXa potency in vivo (FXa [1]; within 30 min after the drug was administered): comparable anti-FXa potency to that of fondaparinux and compound 11*
anti-FXa activity (in words) (FXa [2]): strong anti-FXa activity
IC50 (FXa [2]): 7.7 nM
AT binding (in words) (antithrombin (AT) [3]): binds to AT tightly
Kd (antithrombin (AT) [3]): 5.1 ± 1.4 nM

Compound: O=C(O)[C@H]1O[C@@H](O[C@H]2[C@H](OS(=O)(=O)O)[C@@H](NS(=O)(=O)O)[C@@H](O[C@H]3[C@H](O)[C@@H](OS(=O)(=O)O)[C@H](O[C@H]4[C@H](OS(=O)(=O)O)[C@@H](NS(=O)(=O)O)[C@@H](O[C@H]5[C@H](O)[C@@H](O)[C@H](Oc6ccc([N+](=O)[O-])cc6)O[C@@H]5C(=O)O)O[C@@H]4COS(=O)(=O)O)O[C@H]3C(=O)O)O[C@@H]2COS(=O)(=O)O)[C@H](O)[C@@H](O)[C@@H]1O[C@H]1O[C@H](COS(=O)(=O)O)[C@@H](O)[C@H](O)[C@H]1NS(=O)(=O)O [Comp 3, GlcNS6S-GlcA-GlcNS3S6S-IdoA2S-GlcNS3S6S-GlcA-pNP]
anti-FXa activity (in words) (FXa [2]): strong anti-FXa activity
IC50 (FXa [2]): 11 nM

Compound: GlcNS-GlcA-GlcNS-IdoA2S-GlcNS3S-IdoA2S-GlcNS-GlcA-pNP [Comp 4]
Anti-FXa activity (IC50) (FXa [2]): No inhibition
Binding affinity (Kd) to AT (antithrombin (AT) [3]): No binding ^c

Compound: O=C(O)C1OC(OC2C(COS(=O)(=O)O)OC(OC3C(C(=O)O)OC(OC4C(COS(=O)(=O)O)OC(OC5C(C(=O)O)OC(Oc6ccc([N+](=O)[O-])cc6)C(O)C5O)C(NS(=O)(=O)O)C4O)C(OS(=O)(=O)O)C3O)C(NS(=O)(=O)O)C2OS(=O)(=O)O)C(O)C(O)C1OC1OC(COS(=O)(=O)O)C(O)C(O)C1NS(=O)(=O)O (stereo not drawn) [GlcA2S-containing 6-mer, GlcNS6S-GlcA-GlcNS3S6S-GlcA2S-GlcNS6S-GlcA-pNP]
anti-FXa activity (in words) (FXa [5]): did not display anti-FXa activity
Binding affinity (Kd) to AT (antithrombin (AT) [6]): No binding ^d

Compound: O=C(O)C1OC(OC2C(COS(=O)(=O)O)OC(OC3C(C(=O)O)OC(OC4C(COS(=O)(=O)O)OC(OC5C(C(=O)O)OC(Oc6ccc([N+](=O)[O-])cc6)C(O)C5O)C(NS(=O)(=O)O)C4O)C(O)C3O)C(NS(=O)(=O)O)C2OS(=O)(=O)O)C(O)C(O)C1OC1OC(COS(=O)(=O)O)C(O)C(O)C1NS(=O)(=O)O (stereo not drawn) [IdoA-containing 6-mer, GlcNS6S-GlcA-GlcNS3S6S-IdoA-GlcNS6S-GlcA-pNP]
anti-FXa activity (in words) (FXa [5]): exhibited anti-FXa activity
IC50 (FXa [5]; read-out: Anti-FXa activity (IC50)): 29.2 nM
Kd (antithrombin (AT) [6]; read-out: Binding affinity (Kd) to AT): 32.6 ± 5.3 nM

Compound: O=C(O)C1OC(OC2C(COS(=O)(=O)O)OC(OC3C(C(=O)O)OC(OC4C(COS(=O)(=O)O)OC(OC5C(C(=O)O)OC(Oc6ccc([N+](=O)[O-])cc6)C(O)C5O)C(NS(=O)(=O)O)C4OS(=O)(=O)O)C(OS(=O)(=O)O)C3O)C(NS(=O)(=O)O)C2O)C(O)C(O)C1OC1OC(COS(=O)(=O)O)C(O)C(O)C1NS(=O)(=O)O (stereo not drawn) [Comp 2, GlcNS6S-GlcA-GlcNS6S-IdoA2S-GlcNS3S6S-GlcA-pNP]
Anti-FXa activity (IC50) (FXa [2]): No inhibition
Binding affinity (Kd) to AT (antithrombin (AT) [3]): No binding
